Entries after “also recorded” stand apart in the source; their conditions may differ.
How the values were obtained:
E. coli [1] = experiment: Radial diffusion assay in the presence of RBCs and/or serum; format: cell-based, Escherichia coli; settings: RBCs up to 1x10^9 cells/ml, 30 min 37°C; result in words
Outline: (§1)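 Log-phase (TSB) E. coli ATCC 25922 or S. aureus ATCC 25923, 8 × 10^6 CFU in 20 mL underlay agarose with 3 mm wells. Test peptide at 20 μM was preincubated 30 min at 37 °C with washed human O+ RBCs and/or filtered serum at 2–20% of whole blood (1 × 10^8–1 × 10^9 cells/mL). 10 μL per well, 3 h at 37 °C, overlay, overnight; inhibition zones imaged.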

S. aureus = experiment: Radial diffusion assay in the presence of RBCs; format: cell-based, Staphylococcus aureus; settings: RBCs up to 1x10^9 cells/ml, 30 min 37°C; result in words
Outline: as §1

[2] = system: Staphylococcus aureus strain ATCC 25923; experiment: Broth dilution MIC; format: cell-based; settings: absence of RBCs; 5x10^5 CFU/ml, overnight 37°C; result in words
human RBC = experiment: Hemolysis of human RBCs; format: cell-based; settings: result in words; for Hemolysis, propensity to lyse human RBCs: 1x10^8 human RBC/ml, 100 μM peptide, 37° C, 1 hour; for Selectivity (antimicrobial activity relative to host cell toxicity): represented by hemolysis at 100 μM peptide
[3] = system: Escherichia coli strain ATCC 25922; experiment: Broth dilution MIC; format: cell-based; settings: result in words; for Activity (MIC) in broth dilution against E. coli: absence of RBCs, 5x10^5 CFU/ml, overnight 37°C
[4] = system: Escherichia coli strain ATCC 25922; settings: result in words; cited from earlier work
[5] = system: Staphylococcus aureus strain ATCC 25923; settings: result in words; cited from earlier work
E. coli [6] = experiment: Number of bound peptides required to kill E. coli; format: cell-based, Escherichia coli; settings: calculated from sterilization limit and binding curve
Pseudomonas aeruginosa = settings: result in words; cited from earlier work

[H]/N=C(/N)N[C@H]1[C@H](O)[C@@H](O)[C@H](O[C@@H]2O[C@@H](C)[C@](O)(C=O)[C@H]2O[C@@H]2O[C@@H](CO)[C@H](O)[C@@H](O)[C@@H]2NC)[C@@H](N/C(N)=N\[H])[C@@H]1O [streptomycin]
Effect of preincubation with RBCs on radial diffusion activity (E. coli [1]): not affected significantly

CN[C@H](CC(C)C)C(=O)N[C@H]1C(=O)N[C@@H](CC(N)=O)C(=O)N[C@H]2C(=O)N[C@H]3C(=O)N[C@H](C(=O)N[C@H](C(=O)O)c4cc(O)cc(O)c4-c4cc3ccc4O)[C@H](O)c3ccc(c(Cl)c3)Oc3cc2cc(c3O[C@@H]2O[C@H](CO)[C@@H](O)[C@H](O)[C@H]2O[C@H]2C[C@](C)(N)[C@H](O)[C@H](C)O2)Oc2ccc(cc2Cl)[C@H]1O [vancomycin]
Effect of preincubation with RBCs on radial diffusion activity (S. aureus): not affected significantly

GIGKFLHSAKKFGK-AFVGEIMNS [magainin II]
Activity (MIC) in broth dilution against S. aureus [2]: active only against E. coli | Hemolysis, propensity to lyse human RBCs (human RBC): near zero propensity to lyse dilute human RBCs | Selectivity (antimicrobial activity relative to host cell toxicity) (human RBC): highly selective | Activity (MIC) in broth dilution against E. coli [3]: active only against E. coli

GIGKFLKKAKK-FGKAFVKILKK-NH2 [MSI-78]
Selectivity (antimicrobial activity relative to host cell toxicity) (human RBC): moderately high selectivity

ILPWKWPWWPWRR-NH2 [indolicidin]
Selectivity (antimicrobial activity relative to host cell toxicity) (human RBC): poor selectivity; also recorded: very poor selectivity

KWKLFKKIEKVGQN-IRDGIIKAGPAVAVVGQATQIAK [cecropin A]
Activity (MIC) in broth dilution against S. aureus [2]: not against S. aureus | Hemolysis, propensity to lyse human RBCs (human RBC): near zero propensity to lyse dilute human RBCs | Selectivity (antimicrobial activity relative to host cell toxicity) (human RBC): highly selective; also recorded: most selective in our set | Activity (MIC) in broth dilution against E. coli [3]: highly active

LLGDFFRKSKEKIGKEFKRIVQRIKDFLRNLVPRTES [LL-37]
Activity in sterilization assay against E. coli (known) [4]: poor against E. coli | Activity in sterilization assay against S. aureus (known) [5]: undetectable against S. aureus

RRGWALRLVLAY-NH2 [ARVA-L]
Selectivity (antimicrobial activity relative to host cell toxicity) (human RBC): fair selectivity | Host cell effect on MIC without preincubation with host cells ([3]; compared with preincubation, organism not stated): much smaller

RRGWALRLVLAY-NH2 [ARVA]
Bound peptides per bacterial cell required for sterilization (no surviving CFUs) (E. coli [6]): > 1x10^8 peptides per bacterial cell

RRWVRRVRRWVRRVVR-VVRRWVRR [WLBU2]
Activity in whole blood against Pseudomonas aeruginosa (Pseudomonas aeruginosa): retained activity in whole blood

melittin
Hemolysis, propensity to lyse human RBCs (human RBC): highly hemolytic | Selectivity (antimicrobial activity relative to host cell toxicity) (human RBC): completely non-selective; also recorded: least selective peptide by far | Selectivity (antimicrobial activity relative to host cell toxicity) (human RBC; listed as Melittin): entirely non-selective

— publication PMC5521815 (ACS chemical biology, 2016)
